From ChEMBL document CHEMBL1138867, “Design, synthesis, potency, and cytoselectivity of anticancer agents derived by parallel synthesis from alpha-aminosuberic acid” (J Med Chem, 2006)
Active and inactive are the calls of the source. No cut-off for these calls is given here.

What was measured:
NFF = test: Antiproliferative activity against human NFF cells; format: functional, cell-based
Summary of the method: (§1)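 Cells cultured in RPMI 1640 with 10% heat-inactivated FCS, 3 mM HEPES, 5% CO2, 37 °C; NFF are primary neonatal foreskin fibroblasts. Cells were seeded at 5 × 10^3/well and left to adhere overnight. They were exposed to compound for 24 h, then the medium was replaced and cells grown a further 72 h. Survival was read by SRB staining at 564 nm, giving IC50.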

MM96L [1] = test: Antiproliferative activity against human MM96L cells; format: functional, cell-based; summary of the method: as §1
HOP-62 = test: Antiproliferative activity against human HOP62 cells; format: functional, cell-based; summary of the method: as §1
T47D = test: Antiproliferative activity against human T-47D cells; format: functional, cell-based; summary of the method: as §1
DU-145 = test: Antiproliferative activity against human DU145 cells; format: functional, cell-based; summary of the method: as §1
HT-29 = test: Antiproliferative activity against human HT29 cells; format: functional, cell-based; summary of the method: as §1
[2] = Antiproliferative activity against human H520 cells; format: functional, cell-based; conditions: NCI-H520; summary of the method: as §1
SK-MEL-5 = test: Antiproliferative activity against human SK-Mel-5 cells; format: functional, cell-based; summary of the method: as §1
PC-3 = test: Antiproliferative activity against human PC3 cells; format: functional, cell-based; summary of the method: as §1
SK-MEL-28 = test: Antiproliferative activity against human SK-Mel-28 cells; format: functional, cell-based; summary of the method: as §1
C180-13S = test: Antiproliferative activity against human C180-13S cells; format: functional, cell-based; summary of the method: as §1
COLO 205 = test: Antiproliferative activity against human Colo205 cells; format: functional, cell-based; summary of the method: as §1
[3] = Antiproliferative activity against human JAM cells; format: functional, cell-based; summary of the method: as §1
MCF7 = test: Antiproliferative activity against human MCF7 cells; format: functional, cell-based; summary of the method: as §1
A549 [4] = test: Antiproliferative activity against human A549 cells; format: functional, cell-based; summary of the method: as §1
A549 [5] = test: Induction of p21 expression in human A549 cells after 24 hrs; format: functional, cell-based
Summary of the method: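 A549 cells were treated 24 h with 0.05, 0.5 or 5 µg/mL compound or vehicle. Lysates were made by sonication in 1% SDS/20% glycerol/10 mM Tris pH 7.4 buffer, and protein was quantified by BCA. Then 30 µg was run on 15% SDS-PAGE and immunoblotted for p21WAF1/Cip1 (1:1000), with GAPD (1:10 000) as reference, using chemiluminescence detection.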

A549 (Homo sapiens) = test: Induction of p21 expression in human A549 cells
MM96L [6] = test: Effect on cell morphology in human MM96L cells at 3 ug/mL after 24 hrs; format: functional, cell-based

Compound | IC50 (NFF) | IC50 (MM96L [1]) | also measured
CN(C)c1ccc(NC(=O)[C@H](CCCCCC(=O)NO)NC(=O)c2ccc(C(F)(F)F)cc2)cc1 | 400 nM | 220 nM | –
O=C(CCCCC[C@H](NC(=O)OCc1ccccc1)C(=O)NC1CCCc2ccccc21)NO (stereo partly drawn) | 1700 nM | 1700 nM | –
COc1ccc(CCNC(=O)C(CCCCCC(=O)NO)NC(=O)c2ccco2)cc1 (stereo not drawn) | 1300 nM | 970 nM | –
O=C(CCCCC[C@H](NC(=O)OCc1ccccc1)C(=O)Nc1cccc2cccnc12)NO | 452 nM | 43 nM | IC50 (HOP-62): 226 nM; IC50 (T47D): 93 nM; IC50 (DU-145): 131 nM; IC50 (HT-29): 334 nM; IC50 [2]: 118 nM; IC50 (SK-MEL-5): 70 nM; IC50 (PC-3): 528 nM; IC50 (SK-MEL-28): 146 nM; IC50 (C180-13S): 124 nM; IC50 (COLO 205): 122 nM; IC50 [3]: 194 nM; IC50 (MCF7): 122 nM; IC50 (A549 [4]): 248 nM
CN(C)c1ccc(NC(=O)[C@H](CCCCCC(=O)NO)NC(=O)OCc2ccccc2)cc1 | 650 nM | 610 nM | –
O=C(CCCCC[C@H](NC(=O)c1cc2ccccc2[nH]1)C(=O)NCc1ccccc1)NO | 1260 nM | 250 nM | –
O=C(CCCCC[C@H](NC(=O)c1cc2ccccc2[nH]1)C(=O)NC1(Cc2ccccc2)CCCC1)NO | 1600 nM | 900 nM | –
O=C(CCCCCC(NC(=O)c1cccnc1)C(=O)NCc1ccccc1)NO (stereo not drawn) | 24000 nM | 9500 nM | –
CN(C)c1ccc(NC(=O)[C@H](CCCCCC(=O)NO)NC(=O)/C=C/c2ccccc2)cc1 | 240 nM | 160 nM | –
CN(C)c1ccc(C(=O)N[C@H](CCCCCC(=O)NO)C(=O)NCc2ccccc2)cc1 | 1000 nM | 160 nM | –
O=C(CCCCCC(NC(=O)c1ccco1)C(=O)NCc1ccccc1)NO (stereo not drawn) | 4600 nM | 200 nM | –
O=C(CCCCC[C@H](NC(=O)Cc1ccc(-c2ccccc2)cc1)C(=O)NCc1ccccc1)NO | 5130 nM | 2360 nM | –
CC(C)COC(=O)N[C@@H](CCCCCC(=O)NO)C(=O)Nc1cccc2cccnc12 | 81 nM | 23 nM | IC50 (HOP-62): 267 nM; IC50 (T47D): 198 nM; IC50 (DU-145): 130 nM; IC50 (HT-29): 360 nM; IC50 [2]: 129 nM; IC50 (SK-MEL-5): 100 nM; IC50 (PC-3): 651 nM; IC50 (SK-MEL-28): 170 nM; IC50 (C180-13S): 149 nM; IC50 (COLO 205): 395 nM; IC50 [3]: 221 nM; IC50 (MCF7): 138 nM; IC50 (A549 [4]): 291 nM
O=C(CCCCC[C@H](NC(=O)c1cc2c(Br)cccc2[nH]1)C(=O)NCc1ccccc1)NO | 1940 nM | 490 nM | –
O=C(CCCCC[C@H](NC(=O)CCCc1c[nH]c2ccccc12)C(=O)NCc1ccccc1)NO | 7030 nM | 1850 nM | –
CN(C)c1ccc(C(=O)N[C@@H](CCCCCC(=O)NO)C(=O)Nc2cccc3cccnc23)cc1 | 570 nM | 20 nM | IC50 (HOP-62): 137 nM; IC50 (T47D): 45 nM; IC50 (DU-145): 61 nM; IC50 (HT-29): 178 nM; IC50 [2]: 63 nM; IC50 (SK-MEL-5): 32 nM; IC50 (PC-3): 220 nM; IC50 (SK-MEL-28): 73 nM; IC50 (C180-13S): 65 nM; IC50 (COLO 205): 223 nM; IC50 [3]: 85 nM; IC50 (MCF7): 35 nM; IC50 (A549 [4]): 148 nM
CN(C)c1ccc(C(=O)NC(CCCCCC(=O)NO)C(=O)NC2CCCc3ccccc32)cc1 (stereo not drawn) | 1810 nM | 300 nM | –
O=C(CCCCC[C@H](NC(=O)c1cc2c(O)cccc2[nH]1)C(=O)NCc1ccccc1)NO | 2210 nM | 330 nM | –
O=C(CCCCC[C@H](NC(=O)c1cc2ccccc2[nH]1)C(=O)Nc1cccc2cccnc12)NO | 337 nM | 21 nM | IC50 (HOP-62): 63 nM; IC50 (T47D): 19 nM; IC50 (DU-145): 22 nM; IC50 (HT-29): 79 nM; IC50 [2]: 26 nM; IC50 (SK-MEL-5): 18 nM; IC50 (PC-3): 148 nM; IC50 (SK-MEL-28): 33 nM; Activity (A549 [5]): Active; IC50 (C180-13S): 20 nM; IC50 (COLO 205): 102 nM; Activity (A549 (Homo sapiens)): Active; IC50 [3]: 48 nM; IC50 (MCF7): 19 nM; IC50 (A549 [4]): 69 nM
O=C(CCCCC[C@H](NC(=O)c1cccs1)C(=O)NCc1ccccc1)NO | 5200 nM | 890 nM | –
O=C(CCCCC[C@H](NC(=O)OCc1ccccc1)C(=O)NCc1ccccc1)NO | 1520 nM | 1520 nM | –

Compound | IC50 (NFF) | IC50 (MM96L [1]) | also measured
O=C(CCCCC[C@H](NC(=O)c1ccc(Br)cc1)C(=O)NCc1ccccn1)NO | 2090 nM | 1150 nM | –
O=C(CCCCC[C@H](NC(=O)C12CC3CC(CC(C3)C1)C2)C(=O)NCc1ccccc1)NO | 7130 nM | 3950 nM | –
O=C(CCCCC[C@H](NC(=O)c1ccc(C(F)(F)F)cc1)C(=O)NCc1ccccc1)NO | 1610 nM | 660 nM | –
O=C(CCCCC[C@H](NC(=O)OCc1ccccc1)C(=O)Nc1ccc(-c2ccccc2)cc1)NO | 2200 nM | 330 nM | –
CC(C)CCNC(=O)C(CCCCCC(=O)NO)NC(=O)c1cccnc1 (stereo not drawn) | 12000 nM | 9000 nM | –
O=C(CCCCC[C@H](NC(=O)c1ccc(Br)cc1)C(=O)Nc1ccc(-c2ccccc2)cc1)NO | 190 nM | 70 nM | IC50 (HOP-62): 261 nM; IC50 (T47D): 197 nM; IC50 (DU-145): 149 nM; IC50 (HT-29): 307 nM; IC50 [2]: 117 nM; IC50 (SK-MEL-5): 102 nM; IC50 (PC-3): 531 nM; IC50 (SK-MEL-28): 168 nM; IC50 (C180-13S): 158 nM; IC50 (COLO 205): 272 nM; IC50 [3]: 182 nM; IC50 (MCF7): 149 nM; IC50 (A549 [4]): 335 nM
O=C(CCCCCC(NC(=O)c1ccc([N+](=O)[O-])cc1)C(=O)NCc1ccccc1)NO (stereo not drawn) | 9000 nM | 6000 nM | –
CN(C)c1ccc(C(=O)N[C@@H](CCCCCC(=O)NO)C(=O)NC2(Cc3ccccc3)CCCC2)cc1 | 3000 nM | 900 nM | –
O=C(/C=C/c1c[nH]c2ccccc12)N[C@@H](CCCCCC(=O)NO)C(=O)NCc1ccccc1 | 10400 nM | 3240 nM | –
O=C(CCCCC[C@H](NC(=O)OCc1ccccc1)C(=O)NCc1ccncc1)NO | 23300 nM | 4320 nM | –
CC(C)CCNC(=O)C(CCCCCC(=O)NO)NC(=O)c1ccco1 (stereo not drawn) | 4400 nM | 1500 nM | –
O=C(CCCCC[C@H](NC(=O)c1ccc(Br)cc1)C(=O)NCc1ccccc1)NO | 5860 nM | 1990 nM | –
O=C(/C=C/c1ccccc1)N[C@@H](CCCCCC(=O)NO)C(=O)Nc1cccc2cccnc12 | 1240 nM | 21 nM | IC50 (HOP-62): 65 nM; IC50 (T47D): 20 nM; IC50 (DU-145): 30 nM; IC50 (HT-29): 99 nM; IC50 [2]: 27 nM; IC50 (SK-MEL-5): 29 nM; IC50 (PC-3): 109 nM; IC50 (SK-MEL-28): 37 nM; IC50 (C180-13S): 28 nM; IC50 (COLO 205): 141 nM; IC50 [3]: 49 nM; IC50 (MCF7): 17 nM; IC50 (A549 [4]): 73 nM
O=C(CCCCC[C@H](NC(=O)Cc1c[nH]c2ccccc12)C(=O)NCc1ccccc1)NO | > 2200 nM | 330 nM | –
O=C(CCCCC[C@H](NC(=O)c1ccc(C(F)(F)F)cc1)C(=O)Nc1cccc2cccnc12)NO | 696 nM | 258 nM | –
O=C(CCCCC[C@H](NC(=O)OCC1c2ccccc2-c2ccccc21)C(=O)NCc1ccccc1)NO | 5370 nM | 3200 nM | –
O=C(/C=C/c1ccccc1)N[C@@H](CCCCCC(=O)NO)C(=O)NCc1ccccc1 | 4010 nM | 460 nM | –
O=C(CCCCC[C@H](NC(=O)c1ccc(Br)cc1)C(=O)NCc1ccncc1)NO | 5240 nM | 830 nM | –
CN(C)c1ccc(C(=O)N[C@@H](CCCCCC(=O)NO)C(=O)NCc2ccccn2)cc1 | 33000 nM | 3600 nM | –
CN(C)c1ccc(C(=O)N[C@@H](CCCCCC(=O)NO)C(=O)NCc2ccccc2)cc1 | 12000 nM | 1600 nM | Activity (MM96L [6]): Active
